Source: PubChem (Johns Hopkins Ion Channel Center)
Kir21 inh: Kir2.1 (mouse) channel inhibition | 310,000 tested, 0.85% active | P35561 | AID 1672 | HEK293-Kir2.1, FluxOR thallium flux fluorescence; hits give low values | B-score at 10 µM;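 active = fluorescence ratio B-score at or below minus 3 SD of library scores, with starting-brightness B-score within 2 SD, cut at about -4.2 in these data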;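 also: channel flux triggered by added potassium and thallium sulfate stimulus; B-score of peak minus minimum fluorescence over baseline after thallium stimulus; more negative B-score means stronger Kir2.1 block with less thallium influx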
MrgX1 antagonist: antagonists of human MrgX1 receptor | AID 588676 | B-score at 10 µM | MRGX1-HEK293 calcium flux, Fluo-4, BAM8-22 antagonism; hits give low values | Q96LB2 | 310,000 tested, 1.3% active;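 active = calcium-response B-score plate-corrected more than 3 library SD below zero, starting fluorescence within 5 deviations, no agonist response on first addition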;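 also: peak minus trough fluorescence over baseline after final BAM8-22 challenge near maximal dose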
Target sequence (Q96LB2 whole entry, looked up): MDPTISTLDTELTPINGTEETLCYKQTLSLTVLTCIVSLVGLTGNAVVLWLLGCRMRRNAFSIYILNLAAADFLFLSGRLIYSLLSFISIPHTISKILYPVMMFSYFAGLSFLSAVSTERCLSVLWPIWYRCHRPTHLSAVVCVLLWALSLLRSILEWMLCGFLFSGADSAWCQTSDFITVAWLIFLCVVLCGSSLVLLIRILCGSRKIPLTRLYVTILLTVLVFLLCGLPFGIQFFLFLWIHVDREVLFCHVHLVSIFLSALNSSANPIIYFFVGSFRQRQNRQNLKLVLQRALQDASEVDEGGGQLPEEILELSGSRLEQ
MrgX1 allo act: allosterically activates human MrgX1 receptor signaling. B-score at 10 µM. 310,000 tested, 0.63% active. MrgX1-HEK293, Fluo-4 calcium flux, FDSS; hits give high values. AID 588675. Q96LB2;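 active = plate-corrected calcium response at least 3 library SD above typical, normal starting fluorescence, not activating the receptor alone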;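 also: compound read alongside a low EC10 to EC30 dose of BAM8-22 agonist; peak minus trough fluorescence over baseline measured at the second addition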
RGS4 inh: inhibitors of human RGS4. B-score at 10 µM. 310,000 tested, 0.45% active. HEK293 M3R/RGS4 inducible, Fluo-4 calcium flux; hits give high values; triggered by carbachol at its EC20;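 active = B-score, a plate-corrected calcium signal, over three deviations above library mean, with baseline fluorescence within five deviations of library mean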;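 also: RGS4 expression induced by doxycycline in cells with stable M3 receptor; B-score is computed from the integrated fluorescence ratio over baseline after carbachol; higher B-score means a larger calcium signal and so more RGS4 inhibition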
Target sequence (P49798 whole entry, looked up): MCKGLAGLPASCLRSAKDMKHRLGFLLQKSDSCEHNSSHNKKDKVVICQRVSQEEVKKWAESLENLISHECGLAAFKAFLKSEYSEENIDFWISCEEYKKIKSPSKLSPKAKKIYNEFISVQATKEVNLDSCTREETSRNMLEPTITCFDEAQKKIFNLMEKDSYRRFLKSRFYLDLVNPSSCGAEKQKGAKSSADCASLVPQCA
MrgX1 ag: agonists of human MrgX1 receptor. MrgX1-HEK293 cells, Fluo-4 calcium fluorescence, agonist mode; hits give high values. 310,000 tested, 0.44% active. B-score at 10 µM;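 active = calcium response B-score plate-corrected fluorescence ratio at least 3 library SD, with starting fluorescence B-score inside 5 SD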
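Assay system: stable human MrgX1 HEK293 cell line. Quantity: 15,000 cells per well. Schedule: cells plated overnight, dye loaded 0.5 h 37 °C, 0.5 h room temperature. Detection: Fluo-4 NW calcium-flux fluorescence, kinetic read. Read-out basis: peak-minus-minimum fluorescence over baseline, converted to B scores. Control set: positive and negative control wells on each plate.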
RGS4 pot: potentiators or activators of RGS4. AID 463111. B-score at 10 µM. 310,000 tested, 0.92% active. HEK293 M3R/inducible RGS4, carbachol calcium flux Fluo4; hits give low values;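 active = B-score of the integrated calcium signal more than 4 SD below the library mean, with starting fluorescence not abnormally high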;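 also: negative B-score means reduced calcium response which marks RGS4 activation or potentiation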
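test system = M3R-expressing HEK293 line, RGS4 induced by doxycycline | probe or stimulus = carbachol at ECmax as muscarinic agonist stimulus | timing = dye loading 30 min 37 °C, buffer rest 30 min RT | signal = calcium dye Fluo4 fluorescence | evaluation = B score from integrated fluorescence ratio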
hERG inh: counter-screen for Kir2.1 inhibitors: effect on human hERG. shares compounds with Kir21 inh. hERG-expressing cells, thallium flux. inhibition, % at 10 µM. 320 tested, 20% active. AID 2236;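 also: host cells are CHO cells stably expressing hERG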
KCNK9 spec: selectivity of Kir2.1 inhibitors: effect on human KCNK9. shares compounds with Kir21 inh. KCNK9-expressing cells, ion flux inhibition. inhibition, % at 10 µM. 320 tested, 5% active
Kir2-1 patch inh: mouse Kir2.1 inward rectifier channel inhibition; shares compounds with Kir21 inh; Kir2.1 cells, automated patch-clamp current inhibition; inhibition, % at 25 µM; 320 tested, 71% active
Numbers without * were called inactive; i = inactive; nt = no result shown. Only some compounds are listed: those with a hit (about 4.1% of all), similar ones and a draw of the others. Unless noted, no rule for the calls is given here.

SMILES	Kir21 inh	MrgX1 antagonist	MrgX1 allo act	RGS4 inh	MrgX1 ag	RGS4 pot	hERG inh	KCNK9 spec	Kir2-1 patch inh
CN(C)C(=O)c1ccccc1Sc1cc(Cl)ccc1Cl	-6.66*	i	i	i	i	i	i	i	19.8%*
COc1ccc(S(=O)(=O)N2CCC(C(=O)NCCC3=CCCCC3)CC2)cc1C	-0.16	i	i	i	i	i	nt	nt	nt
Cc1ccsc1CNn1cnnc1SCc1ccc(Cl)cc1	-1.28	i	i	i	i	i	nt	nt	nt
Cc1cc(NC(=O)CSc2nc(CC(C)(C)C)nc3c2c(=O)n(C)c(=O)n3C)no1	3.65	i	i	i	i	i	i	i	i
Cc1cc(C)c(C)c(OCCCCN(C)Cc2ccccc2)c1	-7.28*	i	i	i	i	i	i	i	8.7%*
CCCCN(Cc1ccco1)S(=O)(=O)c1csc(C(N)=O)c1	-7.23*	i	i	i	i	i	i	i	46.1%*
COC(=O)c1cc([N+](=O)[O-])c(-n2cncn2)c([N+](=O)[O-])c1	-7.7*	nt	nt	i	nt	i	i	i	i
C#CCNC(=O)C1=C[C@@H](c2ccc(C(F)(F)F)cc2)C[C@@H](OCCCCO)O1	1.97	i	i	i	i	i	nt	nt	nt
CC(C)(Oc1ccc(Cl)cc1)C(=O)OCC(=O)NCCc1ccccc1	-6.36*	i	i	i	i	i	i	i	39.3%*
COc1ccc(C(=O)NNC(=O)Cc2ccc(Cl)cc2)cc1	0.8	i	i	i	i	i	nt	nt	nt
O=S(=O)(c1ccc2ccccc2c1)n1cnc2ccccc21	1.08	i	i	i	i	i	nt	nt	nt
CCC1CCCCN1C(=O)c1c(-c2ccccc2)noc1C (stereo unspecified)	0.75	i	i	i	i	i	nt	nt	nt
CCOc1ccc(Nc2nc(N)c3ccccc3n2)cc1	-9.87*	i	i	i	i	i	i	i	69.7%*
CCCCc1ncc(CN2CCC(CC3CCCCO3)(C(=O)OCC)CC2)[nH]1 (stereo unspecified)	-0.12	i	i	i	i	i	nt	nt	nt
Nc1nc2ccc(-c3nc4ccccc4o3)cc2s1	3.07	i	i	i	i	i	nt	nt	nt
Clc1ccc(CNC2CCN(Cc3ccccc3)CC2)cc1	-12.5*	i	i	i	i	i	58.0%*	i	55.1%*
O=C1C(Cc2c[nH]c3ccccc23)NC(=S)N1Cc1ccccc1 (stereo unspecified)	-6.42*	i	i	i	i	i	i	i	12.2%*
CCc1ccccc1N(C(=O)c1snc(C(N)=O)c1N)C(C(=O)NCC1CCCO1)c1ccc(N(C)C)cc1 (stereo unspecified)	-1.53	nt	nt	i	nt	i	nt	nt	nt
CN1C[C@@H]2C[C@@H](c3cccn3-c3nccs3)N3CCC[C@@]23C1=O	1.2	i	i	i	i	i	nt	nt	nt
COc1ccc(S(=O)(=O)N2CCCc3ccccc32)cc1[N+](=O)[O-]	-2.85	i	i	i	i	i	nt	nt	nt
CC(C)N1CN=C(Nc2nc3ccccc3o2)NC1	2.03	i	i	i	i	i	nt	nt	nt
Nc1c(C(=O)c2ccccc2)oc2ccccc12	2.45	i	i	i	i	i	nt	nt	nt
O=C1CN(S(=O)(=O)c2cccc(Cl)c2Cl)c2ccccc2N1	-5.71*	i	i	i	i	i	i	i	i
O=C(Cc1ccc(F)cc1)Nc1nc(-c2ccc(F)cc2)cs1	0.78	i	i	i	i	i	nt	nt	nt
N#CC(c1ccc(O)cc1)c1ncc(C(F)(F)F)cc1Cl (stereo unspecified)	-7.32*	i	i	i	i	i	i	i	54.0%*
SMILES	Kir21 inh	MrgX1 antagonist	MrgX1 allo act	RGS4 inh	MrgX1 ag	RGS4 pot	hERG inh	KCNK9 spec	Kir2-1 patch inh
Cc1cccc(C)c1NC(=O)Cn1nnc(-c2ccc(CN3CCC(C)CC3)cc2)n1	-1.42	i	i	i	i	i	nt	nt	nt
c1ccc(Cn2c(SCc3nc4ccccc4s3)nnc2-c2ccco2)cc1	-7.03*	i	i	i	i	i	i	i	13.4%*
O=C(O)C(NS(=O)(=O)c1ccc(F)cc1)c1ccccc1 (stereo unspecified)	1.23	i	i	i	i	i	nt	nt	nt
CCn1c(=O)c(C(=O)NNS(=O)(=O)c2ccc(C)cc2)c(O)c2ccccc21	0.22	i	i	i	i	i	nt	nt	nt
O=S(=O)(c1ccc(Cl)cc1)N1CCSC1c1ccco1 (stereo unspecified)	-6.54*	i	i	i	i	i	i	i	21.1%*
NC(=S)Nc1cc(Cl)ccc1Cl	-0.22	i	i	i	i	i	nt	nt	nt
COc1cc([N+](=O)[O-])ccc1NC(=O)Nc1ccc2c(c1)OCCO2	0.87	i	i	i	i	i	nt	nt	nt
CN(C)Cc1c(O)ccc2oc(Cc3ccccc3)cc12	-5.93*	i	i	i	i	i	i	i	61.9%*
O=C(CSc1cccc[n+]1[O-])Nc1cc(S(=O)(=O)N2CCOCC2)ccc1N1CCOCC1	0.13	i	i	i	i	i	nt	nt	nt
COCc1nc2ccccc2n1Cc1cccc(C)c1	-0.4	i	i	i	i	i	nt	nt	nt
CCN(CCNCC(O)COc1ccccc1C(C)C)c1cccc(C)c1 (stereo unspecified)	-6.37*	i	i	i	i	i	61.0%*	i	i
Cc1cc(OCCOCCNCc2ccccc2)ccc1C(C)C	-7.84*	i	i	i	i	i	49.0%*	i	52.3%*
O=C(Cc1ccccc1)NCC(=O)OCC(=O)c1ccc(F)cc1	-0.24	i	i	i	i	i	nt	nt	nt
CN1CCc2c(sc3nc(SCC(N)=O)n(-c4ccccc4)c(=O)c23)C1	1.04	i	i	i	i	i	nt	nt	nt
